Results on 20 molecules are retold here after ChEMBL document CHEMBL4699587, “Pyridine-4(1H)-one Alkaloids from Waltheria indica as Antitrypanosomatid Agents” (J Nat Prod, 2020).

Some results are limits rather than exact numbers.

Data set [1] deals with Trypanosoma cruzi. The experiment in a line: Growth inhibition of amastigote form of Trypanosoma cruzi Tulahuen C2C4 expressing LacZ infected in rat L6 cells assessed as reduction in parasitic growth incubated for 96 hra by CPRG/Nonidet reagent based inverted microscopic analysis. Type of data set: functional, organism-based. In short, it runs like this: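 Intracellular amastigotes of T. cruzi Tulahuen C4 strain were tested in vitro for growth inhibition. IC50 values are in µM, given as the mean of two independent assays or the mean of three independent assays ± SD.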

For data set [2], the system named is L6. In words: Cytotoxicity against rat L6 cells assessed as reduction in cell viability after 70 hrs by resazurin dye based inverted microscopic analysis. The following applies: L6, 70 h. A general note: The colour change of resazurin is a common sign of viable cells or microbes.
A short description of data set [3]: Selectivity index, ratio of IC50 for cytotoxicity against rat L6 cells to IC50 for growth inhibition of amastigote form of Trypanosoma cruzi Tulahuen C2C4 expressing LacZ infected in rat L6 cells. In kind it is toxicity, cell-based. The following applies: read-out: Ratio IC50. In short, it runs like this: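 Selectivity index is calculated as the IC50 for cytotoxicity in uninfected rat skeletal L6 host cells divided by the IC50 against T. cruzi (Tulahuen C4) amastigotes. Both IC50 values are in µM.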

The term IC50 denotes the midpoint of a concentration-inhibition curve. For `COc1c(C)[nH]c2c(c1=O)[C@@H](CCCCCc1ccccc1)CC[C@H]2OC`, the half-inhibitory concentration (IC50) in data set [1] came out at 0.1 µM; in data set [2], 1.8 µM. Moreover, the selectivity ratio in data set [3] is 13.8.
With `CCCCCCCC[C@H]1CC[C@@H](O)c2[nH]c(C)c(OC)c(=O)c21`, the IC50 was found to be 6.5 µM in data set [1] and 26.2 µM in data set [2]. The selectivity ratio in data set [3] worked out at 4.
As for `COc1c(C)[nH]c(CCCCCCCCCc2ccccc2)cc1=O`, the IC50 was 2.1 µM in data set [1] and > 29 µM in data set [2]. For the same molecule, in data set [3], the selectivity ratio is > 13.
Regarding `COc1c(C)[nH]c2c(c1=O)[C@@H](CCCCCc1ccccc1)CCC2`, the IC50 came out at 1.3 µM in data set [1] and 6.5 µM in data set [2]. Moreover, the selectivity ratio in data set [3] stood at 5.
The matching figures for `COc1c(C)[nH]c2ccc3c(c2c1=O)[C@@H]1CC[C@H](O)[C@@]3(c2ccccc2)O1`: > 20 µM, > 22 µM and > 1.
With `COc1ccccc1[C@@]12CC[C@@H](OC1)c1c2ccc2[nH]c(C)c(OC)c(=O)c12`, the concentration for half-maximal inhibition (IC50) in data set [1] was 19 µM; in data set [2], > 26 µM. Also, the selectivity ratio in data set [3] was > 1.
Regarding `CCCCCCCCc1cccc2[nH]c(C)c(OC)c(=O)c12`, the IC50 was determined as 10 µM in data set [1] and 15 µM in data set [2]. The selectivity ratio in data set [3] is 1.5.
The matching figures for `COc1ccccc1[C@]12CC[C@H](O[C@@H]1OC)c1c2ccc2[nH]c(C)c(OC)c(=O)c12`: 18.7 µM, > 24 µM and > 1.
Regarding `COc1c(C)n(OC)c2c(c1=O)[C@@H](CCCC[C@H](O)c1ccccc1)CCC2`, the half-maximal inhibitory concentration (IC50) was 7.5 µM in data set [1] and > 26 µM in data set [2]. The selectivity ratio in data set [3] is > 3.5.
Take `COc1c(C)[nH]c2c(OC)ccc(CCCCCc3ccccc3)c2c1=O`: the values for the IC50 in data set [1] and in data set [2] were 2.1 µM and > 26 µM, respectively. The selectivity ratio in data set [3] was > 12.5.
Regarding `COc1c(CO)[nH]c2c(c1=O)[C@H](CCCCCc1ccccc1)CCC2`, the IC50 was 7 µM in data set [1] and > 28 µM in data set [2]. The selectivity ratio in data set [3] was > 4.
Turning to `COc1cc(CCCCCc2ccccc2)c2c(=O)c(OC)c(C)[nH]c2c1OC`, the IC50 was 12.9 µM in data set [1] and > 23 µM in data set [2]. For the same molecule, the selectivity ratio in data set [3] was > 1.5.
For the molecule `COc1ccc(OC)c([C@@]2(O)c3ccc4[nH]c(C)c(OC)c(=O)c4c3[C@@H]3CC[C@H]2O3)c1`, the IC50 in data set [1] is 14.7 µM; in data set [2], > 25 µM. In addition, in data set [3], the selectivity ratio was > 1.
In the case of `COc1c(C)[nH]c2c(c1=O)[C@@H](CCCCCc1ccccc1)CCC2=O`, the results for the IC50 in data set [1] and in data set [2] were 0.5 µM and 12 µM, respectively. Also, the selectivity ratio in data set [3] was determined as 24.5.
In the case of `COc1c(CO)[nH]c2ccc3c(c2c1=O)[C@@H]1CCC[C@@]3(c2ccccc2)O1`, the IC50 in data set [1] was 14.7 µM; in data set [2], > 22 µM. In addition, in data set [3], the selectivity ratio is > 1.5.
With `COc1cc(OC)cc(C2=CCCCc3c2ccc2[nH]c(C)c(OC)c(=O)c32)c1`, the IC50 in data set [1] is 13.1 µM; in data set [2] it was > 25 µM. In addition, the selectivity ratio in data set [3] was > 1.5.
On to `CCCCCCCCCCCCc1cc(=O)c(OC)c(C)[nH]1`, for which the IC50 in data set [1] was 5 µM; in data set [2] it was > 32 µM. The selectivity ratio in data set [3] is > 6.
Consider `COc1c(CO)n(OC)c2c(c1=O)[C@H](CCCCCc1ccccc1)CCC2`, for which the IC50 in data set [1] is 3.9 µM; in data set [2] it was > 26 µM. Besides, in data set [3], the selectivity ratio is > 6.
In the same order, the values of `COc1c(C)[nH]c2c(c1=O)[C@@H](CCCCCc1ccccc1)CC[C@H]2O` are 0.8 µM, > 28 µM and > 33.
`O=C(Cn1ccnc1[N+](=O)[O-])NCc1ccccc1` [BENZNIDAZOLE]: the IC50 in data set [1] was 2.9 µM; in data set [2] it was > 345 µM. The selectivity ratio in data set [3] was > 119.
